According to ChEMBL document CHEMBL4513216, “Probing the Open Global Health Chemical Diversity Library for Multistage-Active Starting Points for Next-Generation Antimalarials” (ACS Infect Dis, 2020):

experiment: Toxicity liver stage against HepG2, at 10uM; type: cell-based; parameters: test concentration 10 uM, cell line HepG2-A16-CD81EGFP; conditions: human, HepG2-A16-CD81EGFP cells; read-out: INHIBITION
How it was run: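 Uninfected HepG2-A16-CD81EGFP cells, 3 × 10^3 per well, 1536-well, plated on prespotted compound at 10 μM final, parasite-free screening media added to match infected plates; puromycin 10 μM positive, DMSO 0.5% negative; run in parallel with 48 h PbLuc assay at 37 °C, 5% CO2; viability by CellTiter-Glo luminescence, normalized to controls.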

Row | SMILES | cytotoxicity at 10 µM [%]
1 | N#Cc1ccc(S(=O)(=O)Nc2ccccc2C#N)cn1 | -2.93
2 | CC(=O)N1CCN(Cc2ccsc2)CC2(CC(=O)N(C)C2)C1 (configuration not stated) | -1.27
3 | COc1cccc(CCC(=O)N2CCCC(c3nncn3C)C2)c1 (configuration not stated) | -20.1
4 | Cc1ncc2c(n1)CN(CC1CCCCO1)CC2 (configuration not stated) | -2.3
5 | CC(C)c1cc2c(s1)NC(c1ccccc1)NC2=O (configuration not stated) | 8.82
6 | O=C(CCCc1cccs1)N1CCC(N2CCNC2=O)CC1 | 2.83
7 | CN(C)C(=O)Cc1nc(CN2CCCC2Cn2cncn2)cs1 (configuration not stated) | 8.58
8 | CCc1ccsc1C(=O)NC(Cc1ccccc1)C(N)=O (configuration not stated) | 9.01
9 | COCC(=O)N1CCCCC1c1ccnc(Nc2ncc(C)s2)n1 (configuration not stated) | -10.6
10 | CCC(C)(C)NC(=O)COC(=O)c1cc(C)ccc1NC(=O)N(C)C | 1.12
11 | CNC(=O)C1CCCN(c2nc(-c3ccco3)nc3c2CCNCC3)C1 (configuration not stated) | -7.74
12 | COCCN1CCC(CNCc2c[nH]nc2C(C)(C)C)CC1 | -17
13 | CCc1ccc(NC(=O)C2CCN(C(=O)COC)CC2)cc1 | 0.929
14 | O=C(O)COCC(=O)NC1CC2(CCCCC2)Oc2ccccc21 (configuration not stated) | -28.5
15 | Cc1ccccc1CC(=O)N(C)C1CCCC1 | 6.33
16 | CC(C)C(C)N(C)Cc1nnc(-c2ccco2)o1 (configuration not stated) | 2.65
17 | Cc1cnc(CNC(=O)C[C@@H]2COC[C@H]3CN(C4CCC4)C[C@@H]23)cn1 | -10.6
18 | Cc1nc(C)n(C2CCCN(C(=O)CCc3ccncc3)C2)n1 (configuration not stated) | -5.23
19 | COc1ccccc1N1CCC(CNCc2cccc(OC)c2OC)C1 (configuration not stated) | 0.445
20 | CCCS(=O)(=O)N1C[C@H]2OC(=O)N(CCc3cccc(Cl)c3)[C@H]2C1 | -2.12
21 | Cn1cccc1C(=O)N1CCC2(CCN(C(=O)c3cccnc3)C2)CC1 | -102
22 | Cc1cccn2c(=O)cc(CN3CCCC3Cn3cncn3)nc12 (configuration not stated) | 0.714
23 | Cc1oc(NC(=O)C(C)N2CCN(CCO)CC2)c(C#N)c1C (configuration not stated) | -13.6

Row | SMILES | cytotoxicity at 10 µM [%]
24 | COCC(=O)N1CCC2(CC1)CCn1c(-c3cccc(OC)c3)cnc12 | -5.21
25 | CCc1nc(C2CCCN(C(=O)CC3CCOCC3)C2)no1 (configuration not stated) | -15.3
26 | Fc1cccc(-c2nc(CN3CCCCC3Cn3cncn3)co2)c1 (configuration not stated) | -12.8
27 | Cc1cc(C(=O)N2CCc3ncc(CN4CCCCC4)n3CC2)no1 | -100
28 | CS(=O)(=O)N1CCC(C(=O)NCCNc2ncccn2)CC1 | -8.11
29 | Cn1nc(CNC(=O)C2CCC2)cc1C1CC1 | -4.31
30 | O=S(=O)(NCCNc1cc(-n2cccc2)ncn1)c1cccs1 | -0.582
31 | Cc1nc(CN2C(=O)COC3(CCN(C)CC3)C2C)cs1 (configuration not stated) | -128
32 | Cn1ncc(N2CCC(CNC(=O)[C@@H](N)c3ccccc3)CC2)cc1=O | 4.18
33 | CC(C)=CCN1C[C@@H]2CC[C@H]1CN(Cc1cc(=O)[nH]c(=O)[nH]1)C2 | -17.3
34 | CC(C)N(Cc1ccc(C#N)cc1)Cc1nnsc1Cl | 12.6
35 | CCc1cc(C(F)(F)F)c2c(C3CCN(C(=O)COC)CC3)noc2n1 | 14
36 | O=c1c(NCCc2ccc(O)cc2)c(NCc2ccco2)c1=O | -10.7
37 | COc1ncccc1C(=O)N1CCCC(n2ccnc2)C1 (configuration not stated) | -5.1
38 | CCOCCCNC(=O)C(C)n1cc(Br)cn1 (configuration not stated) | -4.24
39 | COc1cccc(CC2CCCN2CCCC#N)c1 (configuration not stated) | -43.7
40 | CCCc1ncc(CN(CCOC)Cc2cccs2)cn1 | -0.683
41 | Cc1ncc(CO)c(CN2CCCC2c2nc3c(C)cccc3[nH]2)c1O (configuration not stated) | 0.414
42 | CC(NC(=O)NCc1cscn1)c1ccc(N2CCOCC2)cc1 (configuration not stated) | -0.736
43 | Cn1cc(N2C[C@@H]3CN(Cc4ccoc4)C[C@@H]3C2=O)cn1 | -2.93
44 | Cc1nn(C)c(C)c1CN1CCNCC1 | 4.68
45 | NC(=O)C1(CCCc2cccnc2)CCCN(c2ncccn2)C1 (configuration not stated) | 3.61
46 | CCC(CC)NC(=O)c1cccnc1-n1cccn1 | -13.9

Row | SMILES | cytotoxicity at 10 µM [%]
47 | CCn1c(N)nc2cc(C(=O)N3CCN(c4nccs4)CC3)cnc21 | -17.2
48 | COCCO[C@H]1CCN(c2ccc(C)nn2)[C@H]1Cc1cnn(C)c1 | 2.5
49 | Cc1ccc(CNCCC(O)(c2nccn2C)C(F)(F)F)o1 (configuration not stated) | 1.18
50 | Cc1nc(N2C[C@@H](CN3CCCCC3)[C@@H](CO)C2)c2sccc2n1 | -5.12
51 | COCCc1noc(CN2CCCCC2Cn2cncn2)n1 (configuration not stated) | -1.9
52 | CC(C)(C)C(=O)N1C[C@H](c2ccsc2)[C@H]2CN(C3CCCCC3)CC[C@H]21 | 5.9
53 | CS(=O)(=O)NC[C@]12COC[C@H]1CN(C(=O)CCc1ccccc1)C2 | -1.23
54 | Cc1nc(CSCCC(=O)NCCNC(=O)OC(C)(C)C)cs1 | -2.3
55 | CN(Cc1nnnn1C1CC1)c1cccc2ccccc12 | 8.38
56 | CC1(C)CN=C(N2CCN(CC3CCCCO3)CC2)S1 (configuration not stated) | -1.61
57 | Cc1ccnc(C2(C)CCCN2S(=O)(=O)c2ccccc2)n1 (configuration not stated) | 0.435
58 | O=C(c1cc[nH]n1)N1CC[C@@H]2CN(Cc3cccnc3)S(=O)(=O)[C@@H]2CC1 | 12.7
59 | CCC(=O)N1CCCC(Cn2cc(-c3ccc(F)cc3)nn2)C1 (configuration not stated) | 2.89
60 | COCCn1ccc2ccc(C(=O)O)cc21 | -9.13
61 | CCc1nc(C2CCCN(C(=O)C3=NN(CC)C(=O)CC3)C2)no1 (configuration not stated) | -9.28
62 | CN1C(=O)C[C@@H]2[C@@H]1CCN2C(=O)c1ccc[nH]1 | -14.8
63 | COc1ccc(C)cc1-n1cnnc1C1CCCN(C)C1 (configuration not stated) | 6.43
64 | CC(=O)N1CC2(CCN(C(=O)CO)CC2)c2cc(C)ccc21 | 9.37
65 | O=C(c1ccc(F)cc1F)N(CC(F)(F)F)C1CCOCC1 | 1.24
66 | CCc1ccccc1OCCN(C)C(=O)CCN1CCCO1 | -43
67 | CC(C)N1CCN(C(=O)Nc2cnn(CC(N)=O)c2)CC1 | -12.2
68 | CN(C)C(=O)c1noc2c1CN(C(=O)CCCN1CCCCC1)CC2 | -10.5
69 | CS(=O)(=O)c1ccc(NC(=O)NCc2ccc3c(c2)CCC3)cn1 | -4.92

Row | SMILES | cytotoxicity at 10 µM [%]
70 | CN(C)CC(=O)N1CCC2(CC1)CN(Cc1cccnc1)C(=O)CO2 | -8.99
71 | CCN(Cc1ccc(CN(C)C)cc1)C(=O)c1ccncc1O | -7.19
72 | Fc1ccc2[nH]c3c(c2c1)CCN1C(c2ccccn2)N2CCC31CC2 (configuration not stated) | 6.16
73 | CCc1cnc(NCCSc2cnn[nH]2)nc1 | -10.4
74 | Clc1ccc(Cc2nc(CNCCn3cccn3)cs2)cc1 | -1.86
75 | CC(C)[C@@H]1CN(C(=O)C2(c3ccccc3)CCN(C)CC2)C[C@H]1C(=O)O | 8.73
76 | COCCC(=O)N1CCC(c2cc(O)n(C)n2)C1 (configuration not stated) | -23.1
77 | CC(c1nc(C(C)(C)C)no1)N1CCN(c2ccc(C#N)cn2)CC1 (configuration not stated) | 3.84
78 | O=C(Cn1c(=O)n(Cc2ccco2)c2ncccc21)NC1CCCCC1 | 4.73
79 | N#Cc1cccc(OCCN2CCC(C(=O)N3CCOCC3)CC2)c1 | -42.3
80 | CN(C)C[C@H]1C[C@@H]2CN(Cc3ccoc3)C[C@@H]2O1 | 4.85
81 | Cc1ncc(-c2ccnc(SCCN)n2)c(-c2ccco2)n1 | -14.8
82 | O=C(NCC(CO)Cc1cccc(OC(F)(F)F)c1)c1cnccn1 (configuration not stated) | 7.66
83 | CCC1CCCCCN1C(=O)c1coc(S(=O)(=O)N(C)C)c1 (configuration not stated) | 1.66
84 | Cc1c(Cn2cc(Cl)c(N)n2)cnn1C | -5.18
85 | Cc1cccc(CN2CCC(c3nnsc3S(C)(=O)=O)CC2)n1 | -8.69
86 | CNc1nc2c(c(C(=O)N3CCCC3)n1)CN(C(=O)CCSC)CC2 | -114
87 | O=C(Nc1ccc(-n2cncn2)nc1)N(CC1CCOC1)C1CC1 (configuration not stated) | -9.2
88 | CCOc1ccc(CNC(=O)N(C)CC(C)(C)O)cc1C | 4.3
89 | Cc1ccc(S(=O)(=O)Nc2cnn(C3CCOCC3)c2)cc1C | 13.5
90 | COCC(=O)NC(CC(C)C)c1nc2cccnc2n1C (configuration not stated) | 15.2
91 | Cc1ccc(-c2nc(CCNC(=O)CCN3CCOC3=O)co2)cc1 | 2.33
92 | COCc1ccccc1CNCc1c(C(C)C)nn(C)c1N(C)C | -7.83

Row | SMILES | cytotoxicity at 10 µM [%]
93 | CN(C)[C@H]1CCCCN(Cc2ccccc2Cn2cccn2)C1 | -130
94 | Cc1nc(C)n(CC2CCCN2Cc2ncc(C(C)(C)C)o2)n1 (configuration not stated) | -5.53
95 | Cc1noc(C)c1CN1CCC2(CC1)NC(=O)CC2c1ccccc1 (configuration not stated) | -109
96 | CCOCC(=O)Nc1ncn(Cc2cccc(Br)c2)n1 | -5.53
97 | CCCNC(=O)c1cc(C(C)C)nc(N2CCCCC2)n1 | 15.8
98 | CCN(C)Cc1cnc(S(=O)(=O)CC)n1CCOC | 4.38
99 | CCS(=O)(=O)N1CCN(CC(F)(F)F)CC1 | -1.99
100 | CC1CCCCN1C(=O)COc1nc(C(C)(C)C)no1 (configuration not stated) | -3.22
101 | c1ccc(-c2cnc(CNC3CCc4ncnn4C3)o2)cc1 (configuration not stated) | -3.78
102 | Cc1ccc(CN2C[C@H]3OC(=O)N(Cc4ccccn4)[C@H]3C2)o1 | 4.16
103 | CNC(=O)[C@@]12CCO[C@@H]1CCN(S(=O)(=O)c1ccccc1C)C2 | -72.8
104 | CC(C)(O)CNC(=O)NCc1nccn1CCc1ccccc1 | 3.04
105 | CNc1nc(CNC(=O)Nc2ccc(OC(C)C)cc2F)cs1 | 61.2
106 | COc1ccc(CN2CCC3(CC2)CC(c2cccnc2)CO3)cc1 (configuration not stated) | -0.259
107 | N#CC(NC(=O)CC(F)(F)F)c1ccsc1 (configuration not stated) | 7.61
108 | CCC1CN(C(=O)c2ccc(Cl)cc2O)CCN1C(C)C (configuration not stated) | -15.5
109 | Cc1nnc(SCCCNC(=O)Nc2ccc3c(c2)OCO3)s1 | 7.28
110 | O=C(NCC1CC1)c1cc2c(s1)CCN2C(=O)c1cccnc1 | 8.07
111 | CCC(CNC(=O)N1CCOCC2(CCOCC2)C1)c1ccccc1 (configuration not stated) | 5.17
112 | COCCN1CCN(CC(=O)N(C)Cc2ccc(C)o2)CC1C (configuration not stated) | -127
